Series [1] concerns Mus musculus. In words: Effect on osteocalcin level in serum of OVX-induced bone loss ICR mouse model at 5 mg/kg, po for 12 weeks by ELISA (reference value: 176.9 +/- 4.7 ng/ml). The class given is functional.
Another series relates to Osteoclast. In words: Inhibition of RANKL/M-CSF-induced osteoclast differentiation in mouse bone marrow-derived osteoclasts assessed as downregulation of NFATc1 protein expression up to 4 uM after 48 hrs by Western blot analysis. The format is functional, cell-based. Summed up: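 Mouse bone marrow cells were taken from 4-week-old mice and primed 24 h in 30 ng/mL M-CSF. They were then given 100 ng/mL RANKL plus 30 ng/mL M-CSF, with or without compound, for 48 h. Lysates were made in boiling SDS buffer and quantified by BCA. 40–50 μg was run on SDS-PAGE and immunoblotted on PVDF with β-actin reference and ECL read-out.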
Background: In western blotting, separated proteins are transferred to a membrane and probed.

Series [2] has as its system MC3T3-E1. The experiment in a line: Downregulation of DKK1 protein expression in mouse MC3T3-E1 cells up to 4 uM after 48 hrs in presence of ascorbic acid and beta-glycerophosphate by Western blot analysis. The class given is functional, cell-based. Summed up:
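MC3T3-E1 cells given 400 μM ascorbic acid plus 5 mM β-glycerophosphate, exposed to test compound or not for 48 h. Lysed in boiling SDS sample buffer, protein measured by BCA. 40−50 μg of lysate run on 8% or 10% SDS-PAGE and transferred to PVDF. Blocked in 5% milk, probed with primary antibodies for 3 h at room temperature or overnight at 4 °C, detected by ECL.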

For series [3], the species on record is Mus musculus. The experiment in a line: Activation of Wnt signaling pathway in mouse MC3T3-E1 cells assessed as increase in BMP2 mRNA expression after 48 hrs in presence of ascorbic acid and beta-glycerophosphate by real-time PCR analysis. The class given is cell-based. (In qPCR the cycle at which signal appears reflects the starting amount.)
The nature of series [4]: Cytotoxicity against mouse MC3T3-E1 cells assessed as cell viability up to 4 uM after 72 hrs by MTT assay. The following applies: read-out: Activity. The class given is cell-based. Summed up: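 MC3T3-E1 cells (1 × 10^4 cells/mL) exposed to a range of concentrations for 72 h at 37 °C, 5% CO2. MTT added (500 μg/mL final) for 4 h, formazan dissolved in DMSO, A570 read. Viability given as % of solvent control; IC50 by nonlinear regression of % survival versus concentration.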

The subject of series [5] is MC3T3-E1. In words: Increase in ALP mRNA expression in 2 days differentiated mouse MC3T3-E1 cells up to 4 uM after 48 hrs in presence of ascorbic acid and beta-glycerophosphate by real-time PCR analysis. The format is functional, cell-based. The method in brief:
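MC3T3-E1 cells stimulated with 400 μM ascorbic acid and 5 mM β-glycerophosphate, with or without compound, 48 h. TRIzol RNA, real-time RT-PCR: 40 cycles of 95 °C 20 s, 56 °C 20 s, 72 °C 30 s. Ct of each transcript […] β-actin Ct, expressed relative to control samples.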

Series [6] concerns MC3T3-E1. The experiment in a line: Upregulation of OCN protein expression in mouse MC3T3-E1 cells up to 4 uM after 48 hrs in presence of ascorbic acid and beta-glycerophosphate by Western blot analysis. The format is functional, cell-based.
For series [7], the system named is Mus musculus. In words: Decrease in OVX-induced increase in body weight in ICR mouse at 2 to 10 mg/kg, po for 12 weeks. The class given is functional, organism-based.
Series [8] has as its system MC3T3-E1. In words: Upregulation of OPN protein expression in 2 days differentiated mouse MC3T3-E1 cells up to 4 uM after 48 hrs in presence of ascorbic acid and beta-glycerophosphate by Western blot analysis. The class given is functional, cell-based.
Series [9] has as its system MC3T3-E1. In words: Decrease in RANKL mRNA expression in mouse MC3T3-E1 cells at up to 4 uM after 48 hrs in presence of ascorbic acid and beta-glycerophosphate by real-time PCR analysis. The format is functional, cell-based.
Series [10] is filed under the species Mus musculus. The experiment in a line: Activation of Wnt signaling pathway in mouse MC3T3-E1 cells assessed as increase in Runx2 mRNA expression after 48 hrs in presence of ascorbic acid and beta-glycerophosphate by real-time PCR analysis. The class given is cell-based.
For series [11], the system named is Mus musculus. The experiment in a line: Effect on C-terminal telopeptide level in serum of OVX-induced bone loss ICR mouse model at 2 mg/kg, po for 12 weeks by ELISA (reference value: 95.7 +/- 3.8 ng/ml). The format is functional.
Series [12] has as its system Mus musculus. The experiment in a line: Anti-osteoporotic activity in po dosed OVX-induced bone loss ICR mouse model assessed as increase in bone mineral density administered for 12 weeks by microcomputed tomography. The format is functional, organism-based.
For series [13], the system named is Mus musculus. In words: Effect on […] level in serum of OVX-induced bone loss ICR mouse model at 10 mg/kg, po for 12 weeks by ELISA (reference value: 8.2 +/- 0.4 mg/dl). The format is functional. Background: An ELISA detects its analyte on a solid surface through an enzyme-linked reagent.
The test system of series [14] is MC3T3-E1. The experiment in a line: Antiosteoporotic activity in mouse MC3T3-E1 cells assessed as increase in alkaline phosphatase activity after 4 days using pNPP as substrate in presence of ascorbic acid and beta-glycerophosphate by colorimetric assay. The class given is functional, cell-based. The method in brief:
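MC3T3-E1 cells (2 × 10^4 cells/mL) in osteogenic medium (400 μM ascorbic acid, 5 mM β-glycerophosphate) with or without compound for 4 days. Fixed in 70% ethanol, lysed in Tris/0.1% Triton X-100 pH 7.5. ALP read as p-NPP to p-nitrophenol at 405 nm; protein by Bradford.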

The test system of series [15] is MC3T3-E1. The experiment in a line: Upregulation of ALP protein expression in 2 days differentiated mouse MC3T3-E1 cells up to 4 uM after 48 hrs in presence of ascorbic acid and beta-glycerophosphate by Western blot analysis. The class given is functional, cell-based.
Series [16] relates to MC3T3-E1. The experiment in a line: Antiosteoporotic activity in mouse MC3T3-E1 cells assessed as formation of mineralized nodule after 14 days in presence of ascorbic acid and beta-glycerophosphate by Alizarin red S staining-based microscopic method. The class given is functional, cell-based. Summed up:
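MC3T3-E1 cells (2 × 10^4 cells/mL) in 400 μM ascorbic acid and 5 mM β-glycerophosphate, with or without compound, for 14 days. Fixed in 70% ethanol 30 min, stained 5 min with 2% Alizarin red S (pH 4.0), viewed by microscopy. Stain extracted with 10% cetylpyridinium chloride, A570 read.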

The test system of series [17] is Mus musculus. In words: Effect on TRAP activity in serum of OVX-induced bone loss ICR mouse model at 5 mg/kg, po for 12 weeks (reference value: 19.8 +/- 1.0 U/L). The class given is functional.
For series [18], the system named is Mus musculus. In words: Effect on […] level in serum of OVX-induced bone loss ICR mouse model at 5 mg/kg, po for 12 weeks by ELISA (reference value: 8.2 +/- 0.4 mg/dl). The class given is functional.
Series [19] has as its system Mus musculus. In words: Anti-osteoporotic activity in ovariectomized ICR mouse assessed as increase in ratio of bone volume to tissue volume of femur at 2 to 10 mg/kg, po after 12 weeks by microcomputed tomography. The format is functional, organism-based.
Series [20] is filed under the species Mus musculus. In words: Activation of Wnt signaling pathway in mouse MC3T3-E1 cells assessed as upregulation of cyclin D1 protein expression after 48 hrs in presence of ascorbic acid and beta-glycerophosphate by Western blot analysis. The class given is cell-based. The method in brief:
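MC3T3-E1 cells with 400 μM ascorbic acid and 5 mM β-glycerophosphate, with or without compound, for 48 h. Whole-cell lysates (40−50 μg, BCA) separated by SDS-PAGE, blotted to PVDF. c-Myc and cyclin D1 probed with primary antibodies, then secondary antibody for 90 min, read by chemiluminescence.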

Series [21] concerns Mus musculus. The experiment in a line: Effect on calcium level in serum of OVX-induced bone loss ICR mouse model at 5 mg/kg, po for 12 weeks by ELISA (reference value: 9.3 +/- 0.3 mg/dl). The format is functional.

Activity calls are given as the source filed them. The rule behind the calls is not given here. A value given as a limit tells only on which side of the number the result lay.

The record followed here is ChEMBL document CHEMBL4052590, “Anti-Osteoporotic Activity of Harpagoside by Upregulation of the BMP2 and Wnt Signaling Pathways in Osteoblasts and Suppression of Differentiation in Osteoclasts” (J Nat Prod, 2017).

Turning to `C[C@]1(OC(=O)/C=C/c2ccccc2)C[C@@H](O)[C@]2(O)C=CO[C@@H](O[C@@H]3O[C@H](CO)[C@@H](O)[C@H](O)[C@H]3O)[C@@H]21` [HARPAGOSIDE], the Activity with Mus musculus [1] was 162.7 ng/mL; in the series listed under Mus musculus [3], “Dose-dependent effect”; in the series on MC3T3-E1 [5], “Dose-dependent effect”; in the series on MC3T3-E1 [8], “Dose-dependent effect”; in the series listed under Mus musculus [10], “Dose-dependent effect”; in the series on Mus musculus [11] it was 88.5 ng/mL. Besides, the Activity entry in the series on Mus musculus [12] was “Dose-dependent effect”; in the series on Mus musculus [13], 8.2 mg/dL; in the series on MC3T3-E1 [14] it was “Dose-dependent effect”; in the series on MC3T3-E1 [15] it was “Dose-dependent effect”; in the series on MC3T3-E1 [16], “Dose-dependent effect”; with Mus musculus [17], 8.9 U/L. For the same molecule, the Activity in the series on Mus musculus [18] was 8 mg/dL; in the series filed under Mus musculus [20] it was “Dose-dependent effect”; in the series on Mus musculus [21], 9.6 mg/dL. Moreover, the inhibition entry in the series on Osteoclast was “Active”. Moreover, the outcome in the series on MC3T3-E1 [2], in the series with MC3T3-E1 [6], with Mus musculus [7], in the series on MC3T3-E1 [9] and in the series with Mus musculus [19] was Active. In series [4], the viability at 72 h is greater than 90%.
